Results as given in ChEMBL document CHEMBL1151849, “Antioxidant hydroquinones substituted by beta-1,6-linked oligosaccharides in wheat germ” (J Nat Prod, 2009).
Activity calls are given as the source filed them. No cut-off for these calls is given here.

Assays:
[1] = tested on: Radical scavenging activity; assay: Antioxidant activity assessed as ABTS radical cation scavenging activity by TEAC assay
[2] = Antioxidant activity assessed as trolox equivalents of ABTS radical scavenging activity by TEAC assay; type: functional
Method in brief: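 ABTS radical cation generated from 7 mM ABTS plus 2.5 mM K2S2O8 in water, kept dark at room temperature 16-18 h, then diluted in aqueous 50% EtOH to A734 0.70 ± 0.02. 10.0, 20.0 or 30.0 µL of 1.00 mM aqueous compound added to 2.00 mL radical solution. A734 decrease recorded from 15 s to 5 min. Calibration curves compared with Trolox, expressed as mM Trolox equivalent to 1 mM compound.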

Nucleic Acid = assay: Protection against H2O2-induced DNA damaging activity of pBR322 assessed as induction of single stranded breaks by gel electrophoresis; conditions: Escherichia coli
Method in brief: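 pBR322 plasmid (100 ng) incubated 1 h at 37 °C in 100 mM sodium phosphate pH 7.4 with 0.3% H2O2 and 30, 100, 300 ng or 1 µg compound. Reaction volume was 12 µL. Analysed on a 0.7% agarose gel run 1.5 h at 80 V, stained with 0.5 µg/mL ethidium bromide for 15 min, then imaged under UV.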

SMILES	Activity [1]	Activity [2]	Activity (Nucleic Acid)
COc1cc(O[C@@H]2O[C@H](CO[C@@H]3O[C@H](CO)[C@@H](O)[C@H](O)[C@H]3O)[C@@H](O)[C@H](O)[C@H]2O)cc(OC)c1O	Active	0.85	–
COc1cc(O[C@@H]2O[C@H](CO[C@@H]3O[C@H](CO[C@@H]4O[C@H](CO[C@@H]5O[C@H](CO)[C@@H](O)[C@H](O)[C@H]5O)[C@@H](O)[C@H](O)[C@H]4O)[C@@H](O)[C@H](O)[C@H]3O)[C@@H](O)[C@H](O)[C@H]2O)ccc1O	Active	0.88	–
COc1cc(O[C@@H]2O[C@H](CO[C@@H]3O[C@H](CO[C@@H]4O[C@H](CO)[C@@H](O)[C@H](O)[C@H]4O)[C@@H](O)[C@H](O)[C@H]3O)[C@@H](O)[C@H](O)[C@H]2O)ccc1O	Active	0.97	Dose-dependent effect
COc1cc(O)ccc1O[C@@H]1O[C@H](CO[C@@H]2O[C@H](CO[C@@H]3O[C@H](CO)[C@@H](O)[C@H](O)[C@H]3O)[C@@H](O)[C@H](O)[C@H]2O)[C@@H](O)[C@H](O)[C@H]1O	–	1.76	–
COc1cc(O[C@@H]2O[C@H](CO[C@@H]3O[C@H](CO)[C@@H](O)[C@H](O)[C@H]3O)[C@@H](O)[C@H](O)[C@H]2O)ccc1O	Active	0.94	–
OC[C@H]1O[C@@H](OC[C@H]2O[C@@H](OC[C@H]3O[C@@H](Oc4ccc(O)cc4)[C@H](O)[C@@H](O)[C@@H]3O)[C@H](O)[C@@H](O)[C@@H]2O)[C@H](O)[C@@H](O)[C@@H]1O	–	1.12	–
COc1cc(O[C@@H]2O[C@H](CO[C@@H]3O[C@H](CO[C@@H]4O[C@H](CO)[C@@H](O)[C@H](O)[C@H]4O)[C@@H](O)[C@H](O)[C@H]3O)[C@@H](O)[C@H](O)[C@H]2O)cc(OC)c1O	Active	0.8	–
